# Screening results as filed in PubChem BioAssay.
# MLL AF4-AF9 inh: inhibitors of AF4 peptide binding to AF9, primary screen, biochemical, AlphaScreen, biotin-AF4 peptide, FLAG-AF9, single point. Protein AF-9 (Homo sapiens), P42568. hit rate 0.47% among 350,000. inhibition, % at 10 µM;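 active = every replicate reaching a set inhibition limit, whatever the replicate mean, cut at about 25% in these data; inconclusive = mean inhibition reaches that limit but some replicates miss it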;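 also: 0% = plate neutral control median and 100% = total signal loss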
# RAD54 inh: inhibitors of human RAD54 branch migration, primary screen, biochemical, fluorescence, single point | DNA repair and recombination protein RAD54-like (Homo sapiens), Q92698 | RAD54 Holliday junction branch migration, FAM/BHQ fluorescence | inhibition, % at 10.4 µM | hit rate 0.14% among 360,000;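 active = mean normalized replicate activity at least 40 and at least half of replicates scoring 40 or more; inconclusive = only one of the two criteria met; inactive = mean below 40 and under half of replicates reaching 40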;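 also: 0% = median of neutral control wells and 100% = median of positive control wells; inhibitors cause a drop in the FAM fluorescence signal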
# S100A4 MyoIIA: inhibitors of S100A4-myosin IIA peptide binding, primary screen, biochemical, fluorescence polarization, TAMRA-MyoIIA peptide. Protein S100-A4 (Homo sapiens), P26447. inhibition, % at 10.7 µM. hit rate 0.14% among 360,000. AID 652163, 2013;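 active = mean inhibition of at least 70% across replicates, with every replicate also reaching that level; inconclusive = mean inhibition reaches 70% but some replicates fall short; inactive = mean inhibition below 70%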
# Target sequence (P26447 whole entry, looked up): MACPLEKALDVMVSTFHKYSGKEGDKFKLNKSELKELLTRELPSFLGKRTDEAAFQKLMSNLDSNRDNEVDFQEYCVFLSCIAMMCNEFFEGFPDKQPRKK
#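 Assay system: human S100A4 monomer with TAMRA-labelled myosin IIA peptide / Buffer or medium: Calcium-containing HEPES buffer, pH 7.2 / Reagent: TAMRA-labelled myosin IIA heavy-chain peptide probe, 5 nM / Compound: one dose per compound / Timing: polarization read 5 min after assay mix addition, stable 5–60 min / Benchmarks: neutral control DMSO, positive control TFP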
# RAD52 anneal inh: RAD52 DNA annealing inhibitors, primary screen, biochemical, FRET, single point, set 2 | DNA repair protein RAD52 homolog (Homo sapiens), P43351 | hit rate 0.46% among 360,000 | inhibition, % at 18.7 µM | recombinant RAD52 DNA annealing, FRET fluorescence;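 active = every replicate showing at least 50% inhibition; inconclusive = mean inhibition at least 50% but not in every replicate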
# dFosB act: activators of delta FosB homodimer, primary screen, biochemical, fluorescence polarization, TAMRA-CDK5 oligo, single point. purified delta FosB; percent of positive-control signal above neutral wells. activation, % at 25 µM. hit rate 0.99% among 340,000. Protein FosB (Mus musculus), P13346;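 active = mean activation above about 17%, with every replicate also reaching it, limit read from the data, passing the limit was not always enough; inconclusive = only one of the two conditions met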
# Target sequence (P13346 whole entry, looked up): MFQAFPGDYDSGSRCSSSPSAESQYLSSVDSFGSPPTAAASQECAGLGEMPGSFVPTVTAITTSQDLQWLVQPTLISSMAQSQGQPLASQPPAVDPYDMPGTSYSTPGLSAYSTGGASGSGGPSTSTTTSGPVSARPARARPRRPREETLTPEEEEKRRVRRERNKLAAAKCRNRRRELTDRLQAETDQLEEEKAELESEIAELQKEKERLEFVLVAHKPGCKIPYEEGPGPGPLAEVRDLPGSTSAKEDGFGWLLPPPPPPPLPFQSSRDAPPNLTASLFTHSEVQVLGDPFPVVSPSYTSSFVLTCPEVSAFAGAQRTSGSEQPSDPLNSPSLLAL
# DNA binding: DNA binding of candidate compounds, dose response, artefact control for RAD54 inhibitor project, biochemical, fluorescence polarization, cherry-pick | shares compounds with RAD54 inh | Acridine orange-DNA displacement, 20 min | AC50, µM (highest dose often 35 µM), inactives show top-dose activity change, negative = DNA binding | hit rate 8% among 460 | AID 651673, 2012;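 active = signal drop giving an AC50 within twice the top valid tested concentration of each sample, actives reach about 35 µM in these data; inactive = activity opposite to expected, plus the rest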;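 also: polarization loss reports compound binding to salmon sperm DNA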
# DNA binder FP: DNA-binding compounds via dye displacement, dose response, artefact control for RAD52 inhibitor project, biochemical, fluorescence polarization, cherry-pick; shares compounds with RAD52 anneal inh; Salmon sperm DNA/acridine orange FP displacement; AC50, µM; hit rate 8% among 1,000; AID 652128, 2013;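 active = fitted half-maximal concentration for signal loss at or below twice the highest dose tested, in every separate run, actives reach about 64 µM in these data; inconclusive = runs disagree, or flat partial signal loss, or poor fit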
# Numbers without * were called inactive; i = inactive; u = inconclusive; x = no result shown. Most compounds without a hit are left out; they make up all but 1.5% or so of the library.
SMILES,MLL AF4-AF9 inh,RAD54 inh,S100A4 MyoIIA,RAD52 anneal inh,dFosB act,DNA binding,others
O=C(COc1ccc2c(c1)oc(=O)c1ccccc12)NCCCN1CCOCC1,-4,u,-2,18,-38,i,
C[C@@H]1CN([C@@H](C)CO)C(=O)c2cc(C#Cc3ccccn3)cnc2O[C@@H]1CN(C)Cc1ccncc1,-6,8,19,-76,x,x,
CCN1CCN(C(=S)Nc2ccc3nc(N4CCN(CC)CC4)cc(C)c3c2)CC1,x,62*,x,x,5,1%,
O=S(=O)(c1ccc(F)cc1)N1CCCCN2[C@H](C1)[C@H](c1ccc(C#CC3CCCC3)cc1)[C@@H]2CO,-6,2,14,12,x,x,
COC(=O)c1ccc(Nc2cc(C)nc3ccccc23)cc1,9,11,-5,5,-9,x,
COC(=O)c1ccc(CNC(=O)Cn2cnc(C(=O)Nc3ccc(C)c(C)c3)n2)cc1,-3,3,2,8,0,x,
CCN1CCN(c2cc(C)c3cc(NC(=S)N4CCCC(C)C4)ccc3n2)CC1 (stereo unspecified),15,63*,-7,52*,-10,1%,DNA binder FP=i
CN(C)CCCN(C(=O)CCOc1ccccc1)c1nc2ccc(F)cc2s1,5,65*,16,89*,-55,-16%,DNA binder FP=i
CCCCN(CC)CCCNC(=O)c1cc2c(=O)n(C)c3ccccc3c2n1C,3,61*,-3,40,-29,-13%,
O=C(Nc1ccc(-c2nnc3n2CCCCC3)cc1)c1cc2ccccc2o1,0,x,-5,4,-9,x,
CO[C@H]1CN(C)C(=O)c2ccc(NC(=O)c3ccccc3F)cc2OC[C@H](C)NC[C@H]1C,-3,0,5,8,x,x,
O=C(C[C@@H]1C[C@@H]2c3cc(NS(=O)(=O)c4ccccc4)ccc3O[C@@H]2[C@H](CO)O1)NCC1CC1,-1,7,7,6,x,x,
Cc1cccc2cc3c(N)c(C#N)sc3nc12,x,71*,x,x,-4,2%,
COc1ccc(N2C(=O)CSC23CCCCC3)cc1,x,u,x,x,-8,-9%,
COc1ccc(-c2cnc3c(NC(C)=O)cc(-c4cccc(C(=O)NCCN(C)C)c4)cn23)cc1OC,17,76*,-1,101*,x,1%,DNA binder FP=i
O=C(Nc1ccccc1[N+](=O)[O-])c1cc(S(=O)(=O)N2CCOCC2)cs1,4,4,-1,-14,-2,x,
Cc1noc(C)c1NC(=O)N(C)C[C@H]1Oc2cc(C#CCC(C)C)ccc2S(=O)(=O)N([C@@H](C)CO)C[C@H]1C,1,0,0,6,x,x,
CCN1C(=O)CCN(C2CCCC2)c2nc(Nc3ccc(C(=O)NC4CCN(C)CC4)cc3OC)ncc21,6,u,0,63*,-3,3%,DNA binder FP=i
C[C@H](CO)N1C[C@H](C)[C@H](CN(C)S(=O)(=O)c2ccc(Cl)cc2)Oc2ccc(NC(=O)Nc3ccc4c(c3)OCO4)cc2C1=O,4,-1,-2,-4,x,x,
Oc1ccc(Nc2nc(N3CCCC3)c3ccccc3n2)cc1,x,60*,4,67*,80*,i,DNA binder FP=i
CC(C)NC1CCC(Nc2ccnc3cc(Cl)ccc23)CC1 (stereo unspecified),-5,u,11,-20,17*,-19%,
CCOc1cc2nc(-c3ccc(OC)c(OC)c3)nc(NCCCN3CCOCC3)c2cc1OC,x,85*,x,x,1,i,
COc1ccc2c3c(n(C)c2c1)[C@H](CO)N(C(C)=O)CC31CN(Cc2ccccc2OC)C1,-1,x,-8,21,x,x,
COCCNC(=O)C[C@H]1C[C@@H]2c3cc(NS(=O)(=O)c4ccc(F)cc4)ccc3O[C@@H]2[C@H](CO)O1,x,-3,x,x,x,x,
CN(C)c1cc(NC(=O)CNC(C)(C)C)c2ccccc2n1,x,76*,-4,28,11,-11%,
SMILES,MLL AF4-AF9 inh,RAD54 inh,S100A4 MyoIIA,RAD52 anneal inh,dFosB act,DNA binding,others
COc1cc(/C=N/NC(=O)Cc2ccc(Br)cc2)cc(OC)c1O,-1,7,-2,-6,1,x,
CN(C)CCNC(=O)c1cccc(-c2cnc3c(NC=O)cc(-c4cccs4)cn23)c1,17,63*,-6,68*,x,-17%,DNA binder FP=i
Cc1ccc(-c2nc(C(=O)NCCCN(C)C)cc3c2[nH]c2ccccc23)cc1,17,105*,-2,93*,5,-12%,DNA binder FP=u
COc1ccc(/C=N/NC(=O)CN(C2=NS(=O)(=O)c3ccccc32)c2ccccc2)cc1OC,x,x,x,x,3,x,
CCN(CC)S(=O)(=O)c1ccc(Cl)c(C(=O)Nc2nnc(C)s2)c1,x,u,x,x,-6,-8%,
CO[C@H]1CN(C)C(=O)c2cc(NC(=O)Cc3ccccc3)ccc2OC[C@H](C)N(CC2CC2)C[C@H]1C,-2,7,-16,-5,x,x,
O=C(Nc1ccc(Nc2ccncc2)cc1)c1ccc(Nc2ccnc3ccc([N+](=O)[O-])cc23)cc1,-1,128*,-21,94*,u,4%,DNA binder FP=i
CC(C)OCC(O)CN1CCN(CCN2C(=O)c3cccc4cccc(c34)C2=O)CC1 (stereo unspecified),2,79*,-5,93*,u,-13%,DNA binder FP=i
Cc1ccc2nc3c(c(Nc4ccc(O)cc4)c2c1)CCC3,15,67*,-4,46,14,-1%,DNA binder FP=i
CCN(CC)CCNc1nc(SC)nc2sc3c(c12)CCN(C)C3,10,53*,-15,56*,-3,6%,DNA binder FP=i
CCOc1ccc(-c2c(C(=O)N/N=C/c3ccc(O)cc3)nnn2-c2nonc2N)cc1,0,7,-2,-10,-2,x,
CCN(CC)CCCNC(=O)C1CCN(c2ncnc3c2sc2cccc(F)c23)CC1,3,53*,3,42,-40,-1%,
c1ccc2c(c1)[nH]c1c(N3CCN(C4CCCCC4)CC3)ncnc12,x,u,x,x,9,4%,
CCN1CCN(c2cc(C)c3cc(NC(=S)N4CCCC4)ccc3n2)CC1,1,x,2,25,6,x,
CCOCCCNC(=S)Nc1ccc2nc(N3CCCC3)cc(C)c2c1,x,60*,x,x,8,-8%,
C[C@H]1CCCCO[C@H](CN(C)Cc2ccncc2)[C@@H](C)CN([C@@H](C)CO)C(=O)c2cc(NC(=O)c3ccncc3)ccc2O1,-2,-8,-3,1,x,x,
Cc1ccc(S(=O)(=O)N2CCN(C)CC2)cc1C,-8,-6,2,-18,-4,x,
CCOC(=O)c1cnc2c(Cl)cccc2c1NCCCN1CCOCC1,-1,u,-1,16,-4,-22%,
Cc1noc(C)c1S(=O)(=O)Nc1ccc2c(c1)C(=O)N([C@@H](C)CO)C[C@H](C)[C@@H](CN(C)S(=O)(=O)c1ccccc1)O2,1,-5,13,9,x,x,
